Values after ≈ are worked out from the molar mass of the structure shown.
Tests used:
[1] = molecular target: T1, Bile acid receptor (Homo sapiens) (UniProt Q96RI1); experiment: Agonist activity against human FXR in human HEK293T cells co-expressing pFR/pRL-Luc assessed as receptor activation at 10 uM incubated for 14 to 16 hrs by hybrid reporter gene assay relative to bexarotene; assay type: cell-based; settings: filed as agonist, time 14-16 hrs
T1 sequence (whole entry): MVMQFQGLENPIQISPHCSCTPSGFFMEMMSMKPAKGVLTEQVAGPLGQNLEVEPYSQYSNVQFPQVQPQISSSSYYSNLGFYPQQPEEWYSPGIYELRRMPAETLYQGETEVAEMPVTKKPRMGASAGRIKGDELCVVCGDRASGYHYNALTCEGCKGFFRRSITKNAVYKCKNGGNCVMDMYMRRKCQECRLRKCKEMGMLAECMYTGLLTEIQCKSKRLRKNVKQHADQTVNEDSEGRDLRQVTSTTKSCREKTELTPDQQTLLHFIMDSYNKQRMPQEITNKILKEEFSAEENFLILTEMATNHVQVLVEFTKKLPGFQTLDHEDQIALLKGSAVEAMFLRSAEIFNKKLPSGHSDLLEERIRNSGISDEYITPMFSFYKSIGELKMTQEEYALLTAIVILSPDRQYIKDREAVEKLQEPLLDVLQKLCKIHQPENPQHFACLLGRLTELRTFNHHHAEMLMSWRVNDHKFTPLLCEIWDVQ
In short: (§1)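 Gal4 hybrid reporter assay in HEK293T cells, seeded 24 h before transfection (Lipofectamine LTX, Opti-MEM) with pFR-Luc, pRL-SV40 and pFA-CMV plasmid carrying the hinge region and LBD of the human receptor. After 5 h, compound added in 0.1% DMSO, with 0.1% DMSO alone as untreated control. Dual-Glo luciferase read after 14−16 h; firefly/renilla normalized; duplicates, ≥2 independent experiments.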

[2] = Aqueous solubility of compound in pH 8 phosphate buffer incubated for 1 hr by HPLC analysis; assay type: physicochemical; settings: phosphate buffer, pH 8
In short: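 Solubility was measured with 3 mg compound in 2 mL 0.1 M phosphate buffer, pH 8, shaken 1 h at 37 °C. The mixture was pressed through a Uniprep filter and the dissolved compound in the filtrate quantified by HPLC against an external calibration; three independent experiments.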

[3] = molecular target: T2, Retinoic acid receptor RXR-gamma (Homo sapiens, UniProt P48443); experiment: Agonist activity at human RXRgamma transfected in human HEK293T cells co-expressing pFR/pRL-Luc incubated for 14 to 16 hrs by hybrid reporter gene assay; assay type: cell-based
T2 sequence (P48443 whole entry): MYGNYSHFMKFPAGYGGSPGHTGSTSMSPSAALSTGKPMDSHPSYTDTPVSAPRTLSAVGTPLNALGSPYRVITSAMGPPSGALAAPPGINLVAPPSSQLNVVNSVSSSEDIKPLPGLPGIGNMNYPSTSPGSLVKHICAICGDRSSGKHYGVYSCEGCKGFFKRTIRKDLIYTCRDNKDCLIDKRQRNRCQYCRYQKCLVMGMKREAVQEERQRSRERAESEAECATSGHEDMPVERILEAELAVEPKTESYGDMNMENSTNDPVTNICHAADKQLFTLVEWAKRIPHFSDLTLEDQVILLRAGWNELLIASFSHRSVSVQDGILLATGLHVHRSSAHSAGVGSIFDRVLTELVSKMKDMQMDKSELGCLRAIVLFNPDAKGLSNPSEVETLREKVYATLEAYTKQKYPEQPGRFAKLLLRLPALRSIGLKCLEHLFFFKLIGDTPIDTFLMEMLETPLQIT

[4] = molecular target: T3, Peroxisome proliferator-activated receptor delta (Homo sapiens) (UniProt Q03181); experiment: Agonist activity against human PPARdelta in human HEK293T cells co-expressing pFR/pRL-Luc assessed as receptor activation at 10 uM incubated for 14 to 16 hrs by hybrid reporter gene assay relative to bexarotene; assay type: cell-based; settings: filed as agonist, time 14-16 hrs; in short: as §1
T3 sequence (whole entry): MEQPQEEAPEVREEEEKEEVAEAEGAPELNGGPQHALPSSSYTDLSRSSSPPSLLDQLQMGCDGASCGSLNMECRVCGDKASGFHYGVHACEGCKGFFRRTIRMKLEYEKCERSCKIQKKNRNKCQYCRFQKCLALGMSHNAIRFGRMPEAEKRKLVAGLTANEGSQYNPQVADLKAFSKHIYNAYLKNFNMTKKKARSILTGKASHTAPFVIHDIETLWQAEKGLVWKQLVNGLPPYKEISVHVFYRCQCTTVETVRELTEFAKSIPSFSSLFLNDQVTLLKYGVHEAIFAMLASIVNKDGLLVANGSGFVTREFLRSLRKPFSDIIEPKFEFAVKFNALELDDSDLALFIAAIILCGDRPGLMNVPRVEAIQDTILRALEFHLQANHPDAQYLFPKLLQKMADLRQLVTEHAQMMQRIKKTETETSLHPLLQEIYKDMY

[5] = test system: HepG2; experiment: Cytotoxicity against human HepG2 cells assessed as reduction in cell viability up to 100 uM incubated for 48 hrs by WST-1 assay; assay type: cell-based; settings: hepg2, 48 h
In short: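 HepG2 cells were seeded at 3 × 10⁴/well and grown 24 h. Medium was then switched to DMEM with 1% FCS containing compound in 0.1% DMSO; 0.1% DMSO alone was the negative control. After 48 h, WST-1 was added and absorbance read at 450/620 nm after 45 min. Four experiments in duplicate.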

[6] = molecular target: T4, Oxysterols receptor LXR-beta (Homo sapiens) (UniProt P55055); experiment: Agonist activity against human LXRbeta in human HEK293T cells co-expressing pFR/pRL-Luc assessed as receptor activation at 10 uM incubated for 14 to 16 hrs by hybrid reporter gene assay relative to bexarotene; assay type: cell-based; settings: filed as agonist, time 14-16 hrs; in short: as §1
T4 sequence (whole entry): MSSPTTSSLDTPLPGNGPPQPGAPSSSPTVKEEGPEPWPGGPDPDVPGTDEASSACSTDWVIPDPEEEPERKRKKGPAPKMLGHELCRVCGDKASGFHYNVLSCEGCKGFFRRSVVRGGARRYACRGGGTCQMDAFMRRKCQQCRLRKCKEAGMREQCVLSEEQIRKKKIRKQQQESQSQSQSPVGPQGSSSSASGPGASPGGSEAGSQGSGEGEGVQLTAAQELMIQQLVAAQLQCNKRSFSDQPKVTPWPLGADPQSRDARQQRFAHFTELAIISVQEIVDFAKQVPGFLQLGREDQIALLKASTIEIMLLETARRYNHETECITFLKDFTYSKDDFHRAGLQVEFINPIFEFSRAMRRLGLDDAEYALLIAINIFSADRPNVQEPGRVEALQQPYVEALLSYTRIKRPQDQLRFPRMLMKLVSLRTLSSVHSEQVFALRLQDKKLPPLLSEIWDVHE

[7] = Plasma concentration in mouse at 10 mg/kg, po measure after 3 hrs; assay type: ADME, organism-based
In short: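 Mice, n = 3, received a single oral dose of 10 mg/kg in water with 1% hydroxypropyl methylcellulose/Tween 80 (99:1). Tail-vein blood was drawn at 30 and 60 min and tissue collected at 3 h. Compound was quantified by LC−MS and PK derived by noncompartmental analysis.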

Activity [1]: 1% | solubility at 1 h [2]: 21 µg/mL (≈ 56 µM) | EC50 [3]: 1600 nM | Activity [4]: 1% | Activity [6]: 2% | concentration at 3 h [7]: 35000 ng/mL
Structure (SMILES): O=C(O)CCCc1cc(-c2cc(Cl)cc(Cl)c2)n(-c2ccccc2)n1
Activity [5]: Non-Toxic
